{"source": "ChEMBL document CHEMBL1141462", "about": "“Tetranorclerodanes and clerodane-type diterpene glycosides from Dicranopteris dichotoma” (J Nat Prod, 2007)", "key": {"[1]": {"assay": "Cytotoxicity against C8166 cells by MTT assay", "assay_type": "cell-based", "conditions": "human", "method_in_brief": "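C8166 cells were used, with viability read by MTT. Cytotoxicity was expressed as CC50.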"}, "[2]": {"assay": "Selectivity index, CC50 against C8166 cell/ EC50 against HIV1", "assay_type": "functional", "method_in_brief": "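The ratio is CC50 divided by EC50. CC50 comes from MTT cytotoxicity in C8166 cells, and EC50 from inhibition of HIV-1 cytopathic effect.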"}, "[3]": {"tested_on": "Human immunodeficiency virus 1", "assay": "Antiviral activity against HIV1", "assay_type": "functional, organism-based", "method_in_brief": "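HIV-1 activity was measured as inhibition of virus-induced cytopathic effect and reported as EC50.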"}}, "note": "pEC50: −log10 of the molar value."}
{"smiles": "C=C[C@@](C)(O)CC[C@@]1(C)[C@H](C)C[C@H](O)[C@@]2(C)C(C)=CCC[C@H]12", "values": [{"measurement": "CC50", "setting": "[1]", "result": 653, "unit": "µM"}, {"measurement": "Ratio CC50/EC50", "setting": "[2]", "result": ">10.99"}, {"measurement": "pEC50", "setting": "[3]", "result": 4.23}]}
{"smiles": "C=C[C@](C)(O)CC[C@@]1(C)[C@H](C)C[C@H](O[C@@H]2O[C@@H](C)[C@H](O[C@@H]3O[C@H](CO)[C@@H](OC(C)=O)[C@H](O)[C@H]3O)[C@@H](O)[C@H]2O)[C@@]2(C)C(C)=CCC[C@H]12", "values": [{"measurement": "CC50", "setting": "[1]", "result": 305, "unit": "µM"}, {"measurement": "Ratio CC50/EC50", "setting": "[2]", "result": ">2.09"}, {"measurement": "pEC50", "setting": "[3]", "result": 3.84}]}
{"smiles": "C=C[C@](C)(O)CC[C@@]1(C)[C@H](C)C[C@H](O[C@@H]2O[C@@H](C)[C@H](O[C@@H]3O[C@H](COC(C)=O)[C@@H](O)[C@H](O)[C@H]3O)[C@@H](O)[C@H]2O)[C@@]2(C)C(C)=CCC[C@H]12", "values": [{"measurement": "CC50", "setting": "[1]", "result": 121, "unit": "µM"}, {"measurement": "Ratio CC50/EC50", "setting": "[2]", "result": 1.1}, {"measurement": "pEC50", "setting": "[3]", "result": 3.96}]}
{"smiles": "CC(=O)OC[C@H]1O[C@@H](O[C@@H]2[C@@H](O)[C@@H](O)[C@H](O[C@H]3C[C@@H](C)[C@](C)(CC/C(C)=C/CO)[C@H]4CCC=C(C)[C@]34C)O[C@H]2C)[C@H](O)[C@@H](O)[C@@H]1O", "values": [{"measurement": "CC50", "setting": "[1]", "result": 136, "unit": "µM"}, {"measurement": "Ratio CC50/EC50", "setting": "[2]", "result": 1.78}, {"measurement": "pEC50", "setting": "[3]", "result": 4.12}]}
{"smiles": "C[C@@H]1C[C@H](O)[C@@]2(C)C(CO)=CCC[C@@H]2[C@@]1(C)CC(=O)O", "values": [{"measurement": "CC50", "setting": "[1]", "result": 709, "unit": "µM"}, {"measurement": "Ratio CC50/EC50", "setting": "[2]", "result": ">2.34"}, {"measurement": "pEC50", "setting": "[3]", "result": 3.52}]}
{"smiles": "C[C@@H]1C[C@H](O)[C@@]2(C)C(C=O)=CCC[C@@H]2[C@@]1(C)CC(=O)O", "values": [{"measurement": "CC50", "setting": "[1]", "result": 713, "unit": "µM"}, {"measurement": "Ratio CC50/EC50", "setting": "[2]", "result": ">2.19"}, {"measurement": "pEC50", "setting": "[3]", "result": 3.49}]}
{"smiles": "CC1=CCC[C@@H]2[C@@](C)(CC/C(C)=C/CO)[C@H](C)C[C@H](O[C@@H]3O[C@@H](C)[C@H](O[C@@H]4O[C@H](CO)[C@@H](O)[C@H](O)[C@H]4O)[C@@H](O)[C@H]3O)[C@@]12C", "values": [{"measurement": "CC50", "setting": "[1]", "result": 325, "unit": "µM"}, {"measurement": "Ratio CC50/EC50", "setting": "[2]", "result": ">3.82"}, {"measurement": "pEC50", "setting": "[3]", "result": 4.07}]}
{"smiles": "CC1=CCC[C@@H]2[C@@](C)(CC(=O)O)[C@H](C)C[C@H](O)[C@@]12C", "note": "[AYLTHONIC ACID]", "values": [{"measurement": "CC50", "setting": "[1]", "result": 751, "unit": "µM"}, {"measurement": "Ratio CC50/EC50", "setting": "[2]", "result": ">3.81"}, {"measurement": "pEC50", "setting": "[3]", "result": 3.71}]}
{"smiles": "Cc1cn([C@H]2C[C@H](N=[N+]=[N-])[C@@H](CO)O2)c(=O)[nH]c1=O", "note": "[ZIDOVUDINE]", "values": [{"measurement": "CC50", "setting": "[1]", "result": 5750, "unit": "µM"}, {"measurement": "Ratio CC50/EC50", "setting": "[2]", "result": 390406.06}, {"measurement": "pEC50", "setting": "[3]", "result": 7.83}]}
